Reference: ChEMBL document CHEMBL3421608, “Discovery and optimization of a novel series of Dyrk1B kinase inhibitors to explore a MEK resistance hypothesis” (J Med Chem, 2015)
Values after ≈ are worked out from the molar mass of the structure shown. Active and inactive are the calls of the source. The calls are words filed in the database; no cut-off is given here.

How the values were obtained:
[1] = molecular target: T1, Dual specificity tyrosine-phosphorylation-regulated kinase 1B (Homo sapiens, UniProt Q9Y463); assay: Inhibition of recombinant Dyrk1B (unknown origin) using FITC-Asp-His-Thr-Gly-Phe-Leu-Thr-Glu-Tyr-Val-Ala-Thr-Arg-NH2 as substrate after 60 mins
T1 sequence (Q9Y463 whole entry): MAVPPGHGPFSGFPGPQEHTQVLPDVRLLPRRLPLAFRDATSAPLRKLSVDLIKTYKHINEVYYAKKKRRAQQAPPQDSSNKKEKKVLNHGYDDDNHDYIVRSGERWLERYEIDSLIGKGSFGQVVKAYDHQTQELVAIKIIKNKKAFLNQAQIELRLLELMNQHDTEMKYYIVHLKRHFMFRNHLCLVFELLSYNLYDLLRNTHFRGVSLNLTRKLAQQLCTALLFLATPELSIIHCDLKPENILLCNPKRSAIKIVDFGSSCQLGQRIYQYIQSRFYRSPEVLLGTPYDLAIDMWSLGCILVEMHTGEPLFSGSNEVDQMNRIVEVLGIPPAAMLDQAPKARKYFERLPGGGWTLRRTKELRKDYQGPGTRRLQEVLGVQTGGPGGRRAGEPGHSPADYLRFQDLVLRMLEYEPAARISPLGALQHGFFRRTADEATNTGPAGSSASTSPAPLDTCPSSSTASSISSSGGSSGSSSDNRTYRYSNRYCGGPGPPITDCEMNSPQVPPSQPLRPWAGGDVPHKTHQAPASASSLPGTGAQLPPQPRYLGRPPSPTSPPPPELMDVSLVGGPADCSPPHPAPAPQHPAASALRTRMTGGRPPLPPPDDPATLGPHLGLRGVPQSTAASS

[2] = molecular target: T1, Dual specificity tyrosine-phosphorylation-regulated kinase 1B; assay: Inhibition of human full length C-terminal c-Myc tagged Dyrk1B phosphorylation overexpressed in monkey COS1 cells after 5 hrs by ELISA; format: cell-based, COS-1
[3] = molecular target: Insulin-like growth factor 1 receptor (Homo sapiens, UniProt P08069); assay: Inhibition of human recombinant N-terminal His6-tagged IGF-1R using fluorescence substrate after 80 mins by caliper off-chip incubation mobility shift assay
Insulin-like growth factor 1 receptor, sequence (P08069 31-736 limits assumed): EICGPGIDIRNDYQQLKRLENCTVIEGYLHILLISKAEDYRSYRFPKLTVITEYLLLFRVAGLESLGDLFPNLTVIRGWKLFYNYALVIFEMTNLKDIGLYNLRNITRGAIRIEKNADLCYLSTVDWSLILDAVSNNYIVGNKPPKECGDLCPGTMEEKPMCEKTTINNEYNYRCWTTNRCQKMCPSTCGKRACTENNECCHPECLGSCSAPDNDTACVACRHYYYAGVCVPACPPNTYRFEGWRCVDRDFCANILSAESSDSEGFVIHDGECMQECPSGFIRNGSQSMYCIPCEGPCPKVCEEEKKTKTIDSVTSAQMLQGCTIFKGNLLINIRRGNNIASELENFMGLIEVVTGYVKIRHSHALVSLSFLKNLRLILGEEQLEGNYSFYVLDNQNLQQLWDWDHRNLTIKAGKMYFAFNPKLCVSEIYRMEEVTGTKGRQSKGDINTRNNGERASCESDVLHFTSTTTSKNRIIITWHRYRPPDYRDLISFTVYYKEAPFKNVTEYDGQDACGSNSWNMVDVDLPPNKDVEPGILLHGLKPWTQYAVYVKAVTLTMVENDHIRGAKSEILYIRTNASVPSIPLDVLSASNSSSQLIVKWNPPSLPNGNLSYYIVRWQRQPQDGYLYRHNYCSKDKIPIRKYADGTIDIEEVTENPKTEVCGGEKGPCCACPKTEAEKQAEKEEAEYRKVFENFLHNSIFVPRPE
Insulin-like growth factor 1 receptor, sequence (P08069 741-1367 limits assumed): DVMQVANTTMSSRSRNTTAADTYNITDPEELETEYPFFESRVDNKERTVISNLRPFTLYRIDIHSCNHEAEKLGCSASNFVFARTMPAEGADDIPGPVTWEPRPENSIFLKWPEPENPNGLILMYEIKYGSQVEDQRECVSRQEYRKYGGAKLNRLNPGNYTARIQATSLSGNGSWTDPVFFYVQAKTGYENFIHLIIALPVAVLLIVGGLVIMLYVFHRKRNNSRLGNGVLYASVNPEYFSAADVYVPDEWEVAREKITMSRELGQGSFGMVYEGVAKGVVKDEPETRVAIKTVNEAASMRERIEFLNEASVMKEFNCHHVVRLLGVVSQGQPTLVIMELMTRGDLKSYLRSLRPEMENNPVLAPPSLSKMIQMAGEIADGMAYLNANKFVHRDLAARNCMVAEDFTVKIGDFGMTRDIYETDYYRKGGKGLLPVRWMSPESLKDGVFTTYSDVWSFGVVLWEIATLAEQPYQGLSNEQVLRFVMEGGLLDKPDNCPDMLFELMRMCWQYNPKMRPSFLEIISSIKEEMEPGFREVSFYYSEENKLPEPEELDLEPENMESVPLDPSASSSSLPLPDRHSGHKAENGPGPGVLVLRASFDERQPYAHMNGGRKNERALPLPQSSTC

[4] = molecular target: Cyclin-dependent kinase 2 (Homo sapiens, UniProt P24941); assay: Inhibition of human recombinant full length C-terminal His6-tagged CDK2 expressed in baculovirus infected Sf21 insect cells using fluorescence substrate after 60 mins by caliper off-chip incubation mobility shift assay
[5] = Intrinsic clearance in Wistar Han rat hepatocytes assessed per 10^6 cells; format: ADME, cell-based, Hepatocyte; settings: read-out: CLH
Method in brief: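 Intrinsic clearance in Wistar Han rat hepatocytes, expressed as μL/min/1 × 10⁶ cells.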

[6] = Clearance in Wistar Han rat plasma at 2 umol/kg; format: ADME, cell-free
[7] = Oral bioavailability in Wistar Han rat at 3 umol/kg; format: ADME, organism-based; settings: in vivo
[8] = Aqueous solubility of the compound at pH 7.4; format: physicochemical; settings: buffer
[9] = Permeability across human Caco2 cells; format: ADME, cell-based; settings: caco-2
[10] = molecular target: T2, Dual specificity tyrosine-phosphorylation-regulated kinase 2 (Homo sapiens, UniProt Q92630); assay: Inhibition of Dyrk2 (unknown origin)
T2 sequence (Q92630 whole entry): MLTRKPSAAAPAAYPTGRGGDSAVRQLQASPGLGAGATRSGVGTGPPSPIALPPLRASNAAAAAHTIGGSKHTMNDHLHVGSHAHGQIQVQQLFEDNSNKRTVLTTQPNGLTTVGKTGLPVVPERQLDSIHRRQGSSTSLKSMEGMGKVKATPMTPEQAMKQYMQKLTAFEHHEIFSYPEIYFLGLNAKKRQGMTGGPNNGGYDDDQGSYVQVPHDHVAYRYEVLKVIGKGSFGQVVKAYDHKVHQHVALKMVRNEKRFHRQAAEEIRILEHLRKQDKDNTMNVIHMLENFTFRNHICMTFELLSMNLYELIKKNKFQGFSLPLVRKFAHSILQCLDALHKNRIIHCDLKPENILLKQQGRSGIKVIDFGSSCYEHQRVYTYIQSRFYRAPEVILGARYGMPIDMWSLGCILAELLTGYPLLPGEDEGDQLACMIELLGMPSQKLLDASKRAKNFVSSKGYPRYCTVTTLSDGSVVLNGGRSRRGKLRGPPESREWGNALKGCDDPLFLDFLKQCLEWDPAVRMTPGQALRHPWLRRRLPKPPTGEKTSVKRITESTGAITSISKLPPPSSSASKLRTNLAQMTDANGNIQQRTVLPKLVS

[11] = system: A-375; assay: Cytotoxicity against human A375 cells at 1.33 uM after 72 hrs by calcein green AM/propidium iodide staining-based assay in presence of AZD6244 relative to control; format: functional, cell-based
Method in brief: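 A375 melanoma cells treated with AZD6244 with or without Dyrk1B inhibitor at 1.33 μM for 72 h. Viability by calcein green AM and propidium iodide staining; percentage of dead cells is mean and SEM of at least two separate experiments.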

| SMILES | IC50 [1] | IC50 [2] | IC50 [3] | IC50 [4] | hepatocyte CLint [5] | clearance [6] | bioavailability [7] | solubility [8] | permeability [9] | IC50 [10] | Activity [11] |
| --- | --- | --- | --- | --- | --- | --- | --- | --- | --- | --- | --- |
| Cn1cc(-c2ccnc(-c3ccc(S(C)(=O)=O)cc3)n2)c2ccncc21 | 12 nM | 810 nM | > 10000 nM | > 100000 nM | 8 µL/min/1e6 cells | 23 mL/min/kg | 37% | 2 µM (≈ 0.729 µg/mL) | permeable | – | – |
| COc1cc(N2CCN(C)CC2)ccc1Nc1nccc(-c2cn(C)c3cnccc23)n1 | – | – | 779 nM | 4470 nM | 18 µL/min/1e6 cells | 27 mL/min/kg | 22% | > 755 µM | – | 190 nM | inactive |
